Results: PMC5598522 (Toxicology Reports, 2014)
Marks after values point to notes of the source that are not given here.

What was measured:
Plasma exposure = assay type: in vivo, rat; details: carcinogenicity bioassay, Ticagrelor 180 mg/kg/day
Wistar rats = test: Tumor findings in rat 2-year carcinogenicity bioassay; assay type: in vivo; details: female rats, 2 years
Procedure, shortened: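 Wistar Han rats, 50 per sex per group (100 control females), started at seven weeks old and gavaged daily for 2 years at 0, 20, 60 or 180 mg/kg/day (females) in 1% carboxymethylcellulose/0.1% polysorbate 80. Full tissue list was paraffin-embedded, H&E-stained, examined microscopically and peer reviewed. Histology analysed by two-tailed Fisher's exact test; tumours by multiple testing at 5% significance.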

[1] = system: L5178Y/TK + 1 mouse lymphoma cells; test: Mouse lymphoma in vitro assay; assay type: cell-based
Procedure, shortened: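 Genotoxicity screens. Ames: Salmonella strains exposed to 3–3000 μg/plate with and without metabolic activation; read-out was reverse-mutation frequency. Mouse lymphoma: L5178Y/TK+ cells treated for 4 h with S9 (15.7–41.8 μg/mL), for 4 h without S9 (5.23–15.7 μg/mL), and for 24 h without S9; read-out was clone number. Micronucleus: male and female Alderly Park rats given 2000 mg/kg; micronuclei scored 24 or 48 h post-dose.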

dopamine D2L receptor = dopamine D2L receptor (Homo sapiens, UniProt P14416); test: Dopamine D2L receptor radioligand binding; details: 10 μM, human recombinant CHO cells
Sequence of dopamine D2L receptor (P14416 whole entry): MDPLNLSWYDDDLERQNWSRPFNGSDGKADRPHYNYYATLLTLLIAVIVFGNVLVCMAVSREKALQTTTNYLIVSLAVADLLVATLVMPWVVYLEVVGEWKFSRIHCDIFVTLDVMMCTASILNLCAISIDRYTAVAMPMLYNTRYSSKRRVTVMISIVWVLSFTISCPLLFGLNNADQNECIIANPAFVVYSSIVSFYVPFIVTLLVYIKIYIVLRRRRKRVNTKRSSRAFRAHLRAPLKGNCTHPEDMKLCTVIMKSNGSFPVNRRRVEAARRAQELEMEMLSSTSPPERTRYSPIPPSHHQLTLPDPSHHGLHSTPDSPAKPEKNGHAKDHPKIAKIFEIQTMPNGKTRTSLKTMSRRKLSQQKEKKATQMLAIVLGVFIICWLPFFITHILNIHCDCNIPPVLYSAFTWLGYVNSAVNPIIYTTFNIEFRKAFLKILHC
Procedure, shortened: (§1)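 Human recombinant receptors expressed in CHO cells (D1, D2L) or CHO-K1 cells (D4.2) were used in radioligand binding assays with [3H]SCH-23390 (D1), [3H]spiperone (D2L) or [3H]dopamine (D4.2). The test compound or its metabolite was tested at a single concentration of 10 μM. Results are expressed as percent inhibition of specific binding.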

dopamine D4.2 receptor = biological target: T1, dopamine D4.2 receptor (Homo sapiens, UniProt P21917, DEL265-296); test: Dopamine D4.2 receptor radioligand binding; details: 10 μM, human recombinant CHO-K1 cells
T1 sequence (P21917 with tags, fused parts or gaps DEL265-296): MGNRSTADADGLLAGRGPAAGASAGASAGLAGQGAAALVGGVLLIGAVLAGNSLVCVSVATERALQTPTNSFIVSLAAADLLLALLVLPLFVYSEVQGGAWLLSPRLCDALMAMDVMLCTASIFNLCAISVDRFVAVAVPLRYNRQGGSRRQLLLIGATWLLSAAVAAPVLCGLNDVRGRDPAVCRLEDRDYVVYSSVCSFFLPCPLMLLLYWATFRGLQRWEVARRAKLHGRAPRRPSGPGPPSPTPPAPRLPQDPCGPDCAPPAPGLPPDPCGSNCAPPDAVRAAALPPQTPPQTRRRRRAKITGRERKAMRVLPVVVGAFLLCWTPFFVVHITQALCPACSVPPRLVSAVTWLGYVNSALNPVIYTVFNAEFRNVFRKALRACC
Procedure, shortened: as §1

[2] = biological target: human dopamine transporter (Homo sapiens, UniProt Q01959); test: Dopamine transporter radioligand binding
Sequence of human dopamine transporter (Q01959 whole entry): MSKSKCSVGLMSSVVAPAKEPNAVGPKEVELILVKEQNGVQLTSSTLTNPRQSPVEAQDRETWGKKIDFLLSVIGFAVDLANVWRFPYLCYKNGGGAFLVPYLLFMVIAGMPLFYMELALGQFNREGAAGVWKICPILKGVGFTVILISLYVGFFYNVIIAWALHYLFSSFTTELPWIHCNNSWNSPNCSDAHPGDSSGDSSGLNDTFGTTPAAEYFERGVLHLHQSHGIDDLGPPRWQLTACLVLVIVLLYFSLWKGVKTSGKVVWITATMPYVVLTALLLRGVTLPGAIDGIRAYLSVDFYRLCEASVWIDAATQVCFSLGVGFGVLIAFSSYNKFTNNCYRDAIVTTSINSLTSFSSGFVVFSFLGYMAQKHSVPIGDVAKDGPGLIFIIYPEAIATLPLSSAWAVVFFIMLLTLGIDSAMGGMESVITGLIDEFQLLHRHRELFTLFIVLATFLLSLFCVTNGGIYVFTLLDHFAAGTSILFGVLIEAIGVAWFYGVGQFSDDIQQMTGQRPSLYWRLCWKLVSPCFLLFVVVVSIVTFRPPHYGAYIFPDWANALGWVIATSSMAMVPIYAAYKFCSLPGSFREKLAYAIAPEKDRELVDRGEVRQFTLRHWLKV
Procedure, shortened: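 Radioligand displacement of RTI-55 from human dopamine transporter expressed in recombinant CHO-K1 cells. Screened first at 10 μM as percent inhibition of specific binding. Then tested at 10 ascending concentrations in half-log steps. IC50 and Hill coefficient from non-linear least-squares regression; Ki by Cheng–Prusoff; four repeats. IC50 then compared with free systemic Cmax.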

[3] = Rat free systemic exposure in carcinogenicity study; assay type: in vivo
Procedure, shortened: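 Satellite carcinogenicity rats (10 per sex per dose) dosed orally at 20, 60 or 180/120 mg/kg/day. Heparinised blood taken on Days 1 and 3 and in Weeks 26 and 52, at 2–24 h post-dose (3 rats per sex per time point). Analysed by protein precipitation and LC-MS/MS.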

Protein binding, human = assay type: in vitro ADME
[4] = system: estradiol-induced prolactin release; test: Ovariectomized rat estradiol-induced prolactin release; assay type: in vivo; details: ovariectomized female rats, 180 mg/kg/day
Procedure, shortened: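 Female Han Wistar rats (350–375 g) were ovariectomized and given jugular and femoral vein catheters, then recovered 7–14 days. Test compound (180 mg/kg/day) or vehicle (1% sodium CMC in 0.1% polysorbate 80) was given orally for 4 days (n = 10/group). On Day 4, estradiol (2 μg/rat) was given IV 1 h post-dose. Remote femoral blood was sampled to 5 h. Plasma prolactin was measured by ELISA. Baseline-subtracted AUC was log-transformed and compared by t-test.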

platelet aggregation = details: humans, 100 mg b.i.d., at 4, 12 and 24 h; cited from earlier work

## CCCSc1nc(N[C@@H]2C[C@H]2c2ccc(F)c(F)c2)c2nnn([C@@H]3C[C@H](OCCO)[C@@H](O)[C@H]3O)c2n1 [Ticagrelor]
Plasma exposure; Day 1, 5 h post dose
  Plasma exposure (mean ± SD): 35.9 ± 17.9 µM
Plasma exposure; Week 26, 5 h post dose
  Plasma exposure (mean ± SD): 37.9 ± 10.5 µM
Wistar rats; 20 mg/kg/day
  Mammary fibroadenoma incidence: 22 percentage
  Pituitary hyperplasia and adenoma incidence: 64 percentage
  Uterine adenocarcinoma incidence: 10 percentage
  Uterine adenosquamous carcinoma incidence: 0 percentage
  Uterine squamous cell carcinoma incidence: 0 percentage
Wistar rats; 60 mg/kg/day
  Mammary fibroadenoma incidence: 16 percentage
  Pituitary anterior lobe adenoma in decedent rats: 53 percentage
  Pituitary hyperplasia and adenoma incidence: 73 percentage
  Uterine adenocarcinoma incidence: 12 percentage
  Uterine adenosquamous carcinoma incidence: 2 percentage
  Uterine squamous cell carcinoma incidence: 0 percentage
Wistar rats; 180 mg/kg/day
  Mammary fibroadenoma incidence: 2 ^* percentage
  Pituitary anterior lobe adenoma in decedent rats: 35 ^* percentage
  Pituitary hyperplasia and adenoma incidence: 50 ^* percentage
  Uterine adenocarcinoma incidence: 42 ^*** percentage
  Uterine adenosquamous carcinoma incidence: 4 percentage
  Uterine squamous cell carcinoma incidence: 2 percentage
[1]
  Mouse lymphoma in vitro: Conclusion: Negative
[1]; 15.7–41.8 μg/mL (4 h + S9), 5.23–15.7 μg/mL (4 h − S9), 15.7–36.6 (24 h − S9)
  Mouse lymphoma in vitro: Results: No increased number of clones associated with treatment
Dopamine D2L receptor
  Inhibition of radioligand binding at the D2L receptor: neither Ticagrelor nor metabolite caused inhibition
Dopamine D4.2 receptor
  Inhibition of radioligand binding at the D4.2 receptor: neither Ticagrelor nor metabolite caused inhibition
[2]; at human free systemic Cmax
  Inhibition of the dopamine transporter at free systemic Cmax levels: minimal inhibition
[2]; at rat free systemic Cmax
  Inhibition of the dopamine transporter at free systemic Cmax levels: > 50%
[3]; high dose group, based on 99.0% protein binding
  Rat free systemic exposure maximal concentration (Cmax): 502 nM
[3]; low dose group
  Rat free systemic exposure Cmax: 43 nM
[3]; mid dose group
  Rat free systemic exposure Cmax: 157 nM
Protein binding, human
  fraction unbound: 0.008
[4]
  Effect on estradiol-induced prolactin release: all but completely blocked the estradiol-induced prolactin release
Platelet aggregation
  Inhibition of platelet aggregation: greater than 90%
